Measurements from ChEMBL document CHEMBL3351334, “Protective effects of resveratrol on hepatotoxicity induced by isoniazid and rifampicin via SIRT1 modulation” (2014).
Active and inactive are the calls of the source.

Experiments:
Mus musculus [1] = assay: (§1) Hepatoprotective activity against isoniazid-rifampicin induced liver injury in BALB/c mouse assessed as reduction in hepatic lesion at 100 mg/kg, po bid for 3 days starting 30 mins prior isoniazid-rifampicin administration measured 24 hrs post-last dose of isoniazid-rifampicin relative to control; type: functional, organism-based; parameters: dose 100 mg/kg
Outline: (§2)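 Liver fixed in 10% formaldehyde and paraffin-embedded. 4 μm sections stained with hematoxylin and eosin, examined by light microscopy by a veterinary pathologist blinded to groups. Tissue taken 24 h after the last of 3 daily oral isoniazid (50 mg/kg) + rifampicin (100 mg/kg) doses.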

Mus musculus [2] = assay: (§3) Hepatoprotective activity against isoniazid-rifampicin induced liver injury in BALB/c mouse assessed as change in SIRT6 mRNA level at 100 mg/kg, po bid for 3 days starting 30 mins prior isoniazid-rifampicin administration measured 24 hrs post-last dose of isoniazid-rifampicin relative to control; type: functional, organism-based; parameters: dose 100 mg/kg
Outline: (§4)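 Livers taken 24 h after the last of three daily oral isoniazid 50 mg/kg + rifampicin 100 mg/kg doses (in 1% DMSO/saline). Hepatic mRNA measured by qPCR with mouse GAPDH probe as endogenous control, reactions in duplicate, relative expression by the 2ΔΔC method. n = 6 male BALB/c mice/group, mean ± SEM.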

Mus musculus [3] = assay: (§5) Hepatoprotective activity against isoniazid-rifampicin induced liver injury in BALB/c mouse assessed as reduction ALT level at 100 mg/kg, po bid for 3 days starting 30 mins prior isoniazid-rifampicin administration measured 24 hrs post-last dose of isoniazid-rifampicin relative to control; type: functional; parameters: scale not given: the % may be the effect or the level left
Outline: (§6)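 Serum AST and ALT measured with commercial kits in blood drawn 24 h after the last of three daily oral isoniazid (50 mg/kg) + rifampicin (100 mg/kg) doses. 6 male BALB/c mice per group, mean ± SEM, one-way ANOVA with Newman–Keuls test.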

Mus musculus [4] = assay: Hepatoprotective activity against isoniazid-rifampicin induced liver injury in BALB/c mouse assessed as reduction AST level at 100 mg/kg, po bid for 3 days starting 30 mins prior isoniazid-rifampicin administration measured 24 hrs post-last dose of isoniazid-rifampicin relative to control; type: functional; parameters: scale not given: the % may be the effect or the level left; outline: as §6
Mus musculus [5] = assay: as §5, with “in PPAR-gamma mRNA” for “ALT”; type: functional, organism-based; parameters: dose 100 mg/kg; outline: as §4
Mus musculus [6] = assay: Hepatoprotective activity against isoniazid-rifampicin induced liver injury in BALB/c mouse assessed as effect on NAD+ concentration at 100 mg/kg, po bid for 3 days starting 30 mins prior isoniazid-rifampicin administration measured 24 hrs post-last dose of isoniazid-rifampicin relative to control; type: functional, organism-based; parameters: dose 100 mg/kg
Outline: (§7)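 Liver NAD+ and NADH quantified with a commercial colorimetric kit per manufacturer's instructions, reduced product read at 565 nm. Tissue collected 24 h after the final oral isoniazid (50 mg/kg) + rifampicin (100 mg/kg) dose of a 3-day course. 6 male BALB/c mice per group.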

Mus musculus [7] = assay: Hepatoprotective activity against isoniazid-rifampicin induced liver injury in BALB/c mouse assessed as change in SIRT5 mRNA level at 100 mg/kg, po bid for 3 days starting 30 mins prior isoniazid-rifampicin administration measured 24 hrs post-last dose of isoniazid-rifampicin relative to control; type: functional, organism-based; parameters: dose 100 mg/kg; outline: as §4
Mus musculus [8] = assay: Hepatoprotective activity against isoniazid-rifampicin induced liver injury in BALB/c mouse assessed as reduction in IL-12p70 level at 100 mg/kg, po bid for 3 days starting 30 mins prior isoniazid-rifampicin administration measured 24 hrs post-last dose of isoniazid-rifampicin relative to control; type: functional, organism-based; parameters: dose 100 mg/kg
Outline: (§8)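 Cytokines measured in homogenized liver tissue by flow cytometry (488 nm laser, high-throughput sampler). Tissue from male BALB/c mice 24 h after final oral isoniazid 50 mg/kg + rifampicin 100 mg/kg. n = 6/group, mean ± SEM, one-way ANOVA/Newman–Keuls.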

Mus musculus [9] = assay: Hepatoprotective activity against isoniazid-rifampicin induced liver injury in BALB/c mouse assessed as effect on NADH concentration at 100 mg/kg, po bid for 3 days starting 30 mins prior isoniazid-rifampicin administration measured 24 hrs post-last dose of isoniazid-rifampicin relative to control; type: functional, organism-based; parameters: dose 100 mg/kg; outline: as §7
Mus musculus [10] = assay: Hepatoprotective activity against isoniazid-rifampicin induced liver injury in BALB/c mouse assessed as change in SIRT7 mRNA level at 100 mg/kg, po bid for 3 days starting 30 mins prior isoniazid-rifampicin administration measured 24 hrs post-last dose of isoniazid-rifampicin relative to control; type: functional, organism-based; parameters: dose 100 mg/kg; outline: as §4
Mus musculus [11] = assay: as §3, with “restoration of SIRT1” for “change in SIRT6”; type: functional, organism-based; parameters: dose 100 mg/kg; outline: as §4
Mus musculus [12] = assay: Hepatoprotective activity against isoniazid-rifampicin induced liver injury in BALB/c mouse assessed as reduction in IL6 level at 100 mg/kg, po bid for 3 days starting 30 mins prior isoniazid-rifampicin administration measured 24 hrs post-last dose of isoniazid-rifampicin relative to control; type: functional, organism-based; parameters: dose 100 mg/kg
Mus musculus [13] = assay: Hepatoprotective activity against isoniazid-rifampicin induced liver injury in BALB/c mouse assessed as change in SIRT2 mRNA level at 100 mg/kg, po bid for 3 days starting 30 mins prior isoniazid-rifampicin administration measured 24 hrs post-last dose of isoniazid-rifampicin relative to control; type: functional, organism-based; parameters: dose 100 mg/kg; outline: as §4
Mus musculus [14] = assay: as §3, with “effect on nicotinamide phosphoribosyltransferase” for “change in SIRT6”; type: functional, organism-based; parameters: dose 100 mg/kg; outline: as §4
Mus musculus [15] = assay: Hepatoprotective activity against isoniazid-rifampicin induced liver injury in BALB/c mouse assessed as change in SIRT4 mRNA level at 100 mg/kg, po bid for 3 days starting 30 mins prior isoniazid-rifampicin administration measured 24 hrs post-last dose of isoniazid-rifampicin relative to control; type: functional, organism-based; parameters: dose 100 mg/kg; outline: as §4
Mus musculus [16] = assay: as §1, with “fatty accumulation” for “hepatic lesion”; type: functional, organism-based; parameters: dose 100 mg/kg; outline: as §2
Mus musculus [17] = assay: Hepatoprotective activity against isoniazid-rifampicin induced liver injury in BALB/c mouse assessed as reduction in TNFalpha level at 100 mg/kg, po bid for 3 days starting 30 mins prior isoniazid-rifampicin administration measured 24 hrs post-last dose of isoniazid-rifampicin relative to control; type: functional, organism-based; parameters: dose 100 mg/kg; outline: as §8
Mus musculus [18] = assay: as §5, with “in PGC-1alpha mRNA” for “ALT”; type: functional, organism-based; parameters: dose 100 mg/kg; outline: as §4
Mus musculus [19] = assay: as §1, with “prevention of liver statosis development” for “reduction in hepatic lesion”; type: functional, organism-based; parameters: dose 100 mg/kg; outline: as §2
Mus musculus [20] = assay: as §1, with “increase” for “reduction”, “catalase activity depletion” for “hepatic lesion”; type: functional
Outline: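 Liver homogenized 1:9 w/v in 0.9% saline and spun 3500g, 10 min, 4 °C. Supernatant in 50 mM PBS pH 7.0 with 20 mM H2O2 substrate. H2O2 decomposition followed continuously at 240 nm (Aebi method), expressed as mmol H2O2/min/mg protein. n = 6 mice, mean ± SEM.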

Mus musculus [21] = assay: Hepatoprotective activity against isoniazid-rifampicin induced liver injury in BALB/c mouse assessed as reversal of GSH depletion at 100 mg/kg, po bid for 3 days starting 30 mins prior isoniazid-rifampicin administration measured 24 hrs post-last dose of isoniazid-rifampicin relative to control; type: functional
Outline: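 Reduced glutathione assayed with DTNB. Liver homogenized 1:9 w/v in 0.9% saline, spun 3500g 20 min 4 °C. Supernatant deproteinized with 4% sulfosalicylic acid, spun again, then mixed with 0.1 M phosphate buffer and 0.01 M DTNB. Absorbance at 412 nm. 6 mice/group, mean ± SEM.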

Mus musculus [22] = assay: Hepatoprotective activity against isoniazid-rifampicin induced liver injury in BALB/c mouse assessed as reduction in IL-10 level at 100 mg/kg, po bid for 3 days starting 30 mins prior isoniazid-rifampicin administration measured 24 hrs post-last dose of isoniazid-rifampicin relative to control; type: functional, organism-based; parameters: dose 100 mg/kg; outline: as §8
Mus musculus [23] = assay: Hepatoprotective activity against isoniazid-rifampicin induced liver injury in BALB/c mouse assessed as change in SIRT3 mRNA level at 100 mg/kg, po bid for 3 days starting 30 mins prior isoniazid-rifampicin administration measured 24 hrs post-last dose of isoniazid-rifampicin relative to control; type: functional, organism-based; parameters: dose 100 mg/kg; outline: as §4
Mus musculus [24] = assay: Hepatoprotective activity against isoniazid-rifampicin induced liver injury in BALB/c mouse assessed as reduction in MCP-1 level at 100 mg/kg, po bid for 3 days starting 30 mins prior isoniazid-rifampicin administration measured 24 hrs post-last dose of isoniazid-rifampicin relative to control; type: functional, organism-based; parameters: dose 100 mg/kg
Mus musculus [25] = assay: as §1, with “myeloperoxidase activity” for “lesion”; type: functional; parameters: scale not given: the % may be the effect or the level left
Outline: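 Neutrophil recruitment estimated from hepatic myeloperoxidase activity (modified Paszcuk method), expressed as OD/mg tissue. Livers collected 24 h after the last oral isoniazid 50 mg/kg + rifampicin 100 mg/kg dose of a 3-day course. 6 male BALB/c mice/group, mean ± SEM.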

Measured: Activity

Oc1ccc(/C=C/c2cc(O)cc(O)c2)cc1 [RESVERATROL]
19%: Mus musculus [25]
34%: Mus musculus [20]
36%: Mus musculus [4]
89%: Mus musculus [21]
active: Mus musculus [1] | Mus musculus [5] | Mus musculus [8] | Mus musculus [11] | Mus musculus [16] | Mus musculus [17] | Mus musculus [18] | Mus musculus [19] | Mus musculus [22]
58%: Mus musculus [3]
inactive: all other assays above
